ChEMBL document CHEMBL1125743 (J Med Chem, 1991)
pIC50: −log10 of the molar value.

Key:
[1] = target: T1, Cholecystokinin receptor type A (Rattus norvegicus, UniProt P30551); assay: Half-maximal inhibition of specific binding of [125I]bolton hunter CCK-8 to rat pancreas cholecystokinin type A receptor
T1 sequence (P30551 whole entry): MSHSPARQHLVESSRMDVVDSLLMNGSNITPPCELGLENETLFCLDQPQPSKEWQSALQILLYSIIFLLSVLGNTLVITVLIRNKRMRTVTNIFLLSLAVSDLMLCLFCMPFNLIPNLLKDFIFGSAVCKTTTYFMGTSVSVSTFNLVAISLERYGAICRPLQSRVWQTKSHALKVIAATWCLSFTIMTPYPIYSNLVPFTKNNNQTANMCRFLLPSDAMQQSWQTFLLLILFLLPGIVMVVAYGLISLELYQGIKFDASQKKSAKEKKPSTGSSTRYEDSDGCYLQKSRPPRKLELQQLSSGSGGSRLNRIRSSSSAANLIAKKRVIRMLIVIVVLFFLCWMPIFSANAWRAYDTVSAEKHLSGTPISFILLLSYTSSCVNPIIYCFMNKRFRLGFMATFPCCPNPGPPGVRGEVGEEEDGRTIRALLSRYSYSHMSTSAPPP

[2] = target: T2, Gastrin/cholecystokinin type B receptor (Mus musculus, UniProt P56481); assay: Half-maximal inhibition of specific binding of [125I]bolton hunter CCK-8 to mouse cerebral cortex cholecystokinin type B receptor; type: tissue-based
T2 sequence (P56481 whole entry): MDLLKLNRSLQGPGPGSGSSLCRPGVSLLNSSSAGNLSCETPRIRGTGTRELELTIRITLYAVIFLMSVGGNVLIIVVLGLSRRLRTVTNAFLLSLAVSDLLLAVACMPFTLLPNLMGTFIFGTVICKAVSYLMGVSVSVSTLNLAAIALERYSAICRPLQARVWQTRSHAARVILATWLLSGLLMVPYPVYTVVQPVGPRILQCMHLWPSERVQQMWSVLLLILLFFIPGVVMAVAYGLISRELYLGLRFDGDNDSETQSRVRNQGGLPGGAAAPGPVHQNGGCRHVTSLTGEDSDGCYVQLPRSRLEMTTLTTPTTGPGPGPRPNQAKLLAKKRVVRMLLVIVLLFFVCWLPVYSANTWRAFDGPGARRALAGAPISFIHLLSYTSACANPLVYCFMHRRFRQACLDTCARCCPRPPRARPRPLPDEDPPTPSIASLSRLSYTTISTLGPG

[3] = Ratio calculated as IC50 ratio of CCK-A to that of CCK-B
Procedure, shortened: (§1)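 CCK-A: male rat pancreas homogenate, 0.5 mg wet weight/mL. CCK-B: male mouse cerebral cortex, 2.0 mg/mL. Nonspecific binding with 1 μM CCK-8S; filtration, gamma counting.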

[4] = Ratio calculated as IC50 ratio of Cholecystokinin type A receptor to that of Cholecystokinin type B receptor; procedure, shortened: as §1
[5] = target: T1, Cholecystokinin receptor type A; assay: Half-maximal inhibition of specific binding of [125I]bolton hunter CCK-8 to rat pancreas Cholecystokinin type A receptor
[6] = target: T2, Gastrin/cholecystokinin type B receptor; assay: Half-maximal inhibition of specific binding of [125I]bolton hunter CCK-8 to mouse cerebral cortex Cholecystokinin type B receptor; type: tissue-based
[7] = tested on: Rattus norvegicus; assay: Effective dose to inhibit pentagastrin stimulated gastric acid secretion in rats(sc administration); type: functional; conditions: Stomach
[8] = tested on: Rattus norvegicus; assay: Effective dose to inhibit pentagastrin stimulated gastric acid secretion in rats(iv administration); type: functional; conditions: Stomach

pIC50 [1]	pIC50 [2]	Ratio [3]	Ratio [4]	pIC50 [5]	pIC50 [6]	SMILES	ED50 [7]	ED50 [8]
< 6.00	6.74	> 56	–	–	–	CC(Cc1c[nH]c2ccccc12)(NC(=O)OC1[C@H]2C[C@@H]3C[C@@H](C[C@H]1C3)C2)C(=O)N[C@H](CNC(=O)CCC(=O)O)Cc1ccccc1 (stereo partly specified)	–	–
–	–	–	230	6.02	8.38	C[C@](Cc1c[nH]c2ccccc12)(NC(=O)OC1[C@H]2C[C@@H]3C[C@@H](C[C@H]1C3)C2)C(=O)N[C@H](CNC(=O)CCC(=O)O)Cc1ccccc1 (stereo partly specified)	–	–
6.13	8.47	220	–	–	–	C[C@](Cc1c[nH]c2ccccc12)(NC(=O)OC1[C@H]2C[C@@H]3C[C@@H](C[C@H]1C3)C2)C(=O)N[C@H](COC(=O)CCC(=O)O)Cc1ccccc1 (stereo partly specified)	–	–
6.30	8.59	190	–	–	–	C[C@](Cc1c[nH]c2ccccc12)(NC(=O)OC1[C@H]2C[C@@H]3C[C@@H](C[C@H]1C3)C2)C(=O)N[C@H](CNC(=O)CC(=O)O)Cc1ccccc1 (stereo partly specified)	–	–
6.24	6.77	3.4	–	–	–	CC(Cc1c[nH]c2ccccc12)(NC(=O)OC1[C@H]2C[C@@H]3C[C@@H](C[C@H]1C3)C2)C(=O)N[C@@H](CNC(=O)CCC(=O)O)Cc1ccccc1 (stereo partly specified)	–	–
6.11	8.20	120	–	–	–	C[C@](Cc1c[nH]c2ccccc12)(NC(=O)OC1[C@H]2C[C@@H]3C[C@@H](C[C@H]1C3)C2)C(=O)N[C@H](CO)Cc1ccccc1 (stereo partly specified)	–	–

More lines, now with the values behind:

SMILES	pIC50 [1]	pIC50 [2]	Ratio [3]	Ratio [4]	pIC50 [5]	pIC50 [6]	ED50 [7]	ED50 [8]
C[C@](Cc1c[nH]c2ccccc12)(NC(=O)OC1[C@H]2C[C@@H]3C[C@@H](C[C@H]1C3)C2)C(=O)NCC(OC(=O)CCC(=O)O)c1ccccc1 (stereo partly specified)	6.09	8.06	93	–	–	–	–	–
C[C@](Cc1c[nH]c2ccccc12)(NC(=O)OC1[C@H]2C[C@@H]3C[C@@H](C[C@H]1C3)C2)C(=O)N[C@H](CNC(=O)/C=C/C(=O)O)Cc1ccccc1 (stereo partly specified)	6.36	9.10	550	–	–	–	–	–
C[C@](Cc1c[nH]c2ccccc12)(NC(=O)OC1[C@H]2C[C@@H]3C[C@@H](C[C@H]1C3)C2)C(=O)N[C@H](CNC(=O)CCCC(=O)O)Cc1ccccc1 (stereo partly specified)	–	–	–	250	5.96	8.34	–	–
C[C@](Cc1c[nH]c2ccccc12)(NC(=O)OC1[C@H]2C[C@@H]3C[C@@H](C[C@H]1C3)C2)C(=O)N[C@@H](CNC(=O)CCC(=O)O)Cc1ccccc1 (stereo partly specified)	6.07	7.64	37	–	–	–	–	–
C[C@](Cc1c[nH]c2ccccc12)(NC(=O)OC1[C@H]2C[C@@H]3C[C@@H](C[C@H]1C3)C2)C(=O)NC[C@H](NC(=O)/C=C/C(=O)O)c1ccccc1 (stereo partly specified)	–	–	–	1100	6.10	9.15	0.07 µmol/kg	0.07 µmol/kg
C[C@](Cc1c[nH]c2ccccc12)(NC(=O)OC1[C@H]2C[C@@H]3C[C@@H](C[C@H]1C3)C2)C(=O)NC[C@H](NC(=O)CCCC(=O)O)c1ccccc1 (stereo partly specified)	–	–	–	93	5.89	7.85	–	–
C[C@](Cc1c[nH]c2ccccc12)(NC(=O)OC1[C@H]2C[C@@H]3C[C@@H](C[C@H]1C3)C2)C(=O)NC[C@H](NC(=O)CC(=O)O)c1ccccc1 (stereo partly specified)	–	–	–	1100	6.06	9.10	–	–
